# Experimental data from different studies.
# Lines come from different studies, so protocols differ.
# Target: Eukaryotic translation initiation factor 2-alpha kinase 1 (EIF2AK1, Homo sapiens, UniProt Q9BQI3)
SMILES,assay,setting,remaining binding
CN(C)c1nccc(-c2cnn3ncccc23)n1,binding,1 µM,100%
Nc1ncc2c(n1)-c1c([nH]c3ccc(C#CC4CC4)cc13)CCCC2,"binding, competition with immobilised ligand",1 µM,80%
Cc1cnc(Nc2ccc(C(=O)N3CCC(N4CCCC4)CC3)cc2)nc1-c1cc2ccccc2s1,"binding, competition with immobilised ligand",1 µM,100%
CN(C)c1nccc(-c2cnc3ncccn23)n1,binding,1 µM,69%
COc1cnc(Nc2cccc(S(N)(=O)=O)c2)nc1N1CCN(c2ccccc2)C(=O)C1,"binding, competition with immobilised ligand",1 µM,89%
O=C(Nc1c[nH]nc1C(=O)NC1CCNCC1)c1cc(F)cc(F)c1,"binding, competition with immobilised ligand",1 µM,91%
O=C(NCc1ncc(C(F)(F)F)cc1Cl)c1ccc2c(c1)C1(CCS(=O)(=O)CC1)[C@H](C1CC1)N2S(=O)(=O)c1ccc(F)cc1,"cell-free assay, competition with immobilised ligand",1 µM,86%
CN(CCCC(F)(F)F)c1nccc(-c2cnn3ncccc23)n1,binding,1 µM,100%
CC(=O)C1=C(C)N(c2cccc(C(F)(F)F)c2)C(=O)N[C@@H]1c1ccc(C#N)nc1,"cell-free assay, competition with immobilised ligand",1 µM,100%
c1cncc(-c2cccc(Nc3nccc(NC4CCCCC4)n3)c2)c1,"binding, competition with immobilised ligand",10 µM,87%
Nc1cnc(N2CCc3cc(S(=O)(=O)Nc4c(F)cc(Cl)cc4F)cc(N4CCCC4=O)c32)nc1,"cell-free assay, competition with immobilised ligand",1 µM,94%
COc1ccnn2ncc(-c3ccnc(N(C)C)n3)c12,binding,1 µM,95%
CCN1CCN(Cc2ccc(C(=O)Nc3ccc(C)c(Oc4ccc5c(c4)CC(=O)N5)c3)cc2C(F)(F)F)CC1,"binding, competition with immobilised ligand",1 µM,100%
C[C@H](c1ccc(F)cc1)N(Cc1cccc(C(=O)O)c1)C(=O)c1cnc2ccccc2c1,"cell-free assay, competition with immobilised ligand",1 µM,84%
O=C(NCCCN1CCOCC1)c1ccc(Nc2nccc(-c3cc4ccccc4s3)n2)cc1,"binding, competition with immobilised ligand",1 µM,100%
CC1CCCN1c1nccc(-c2cnn3ncccc23)n1 (stereo not shown),binding,1 µM,100%
O=C(c1ccc(Nc2ncc(Cl)c(-c3ccc(Cl)s3)n2)cc1)N1CCC(N2CCCC2)CC1,"binding, competition with immobilised ligand",1 µM,86%
Cc1cnn2ncc(-c3ccnc(N(C)C)n3)c2c1,binding,1 µM,84%
Cc1nc(N2CC[C@@H](O)C2)ncc1-c1cc(C(F)(F)F)cc2[nH]ncc12,"binding, competition with immobilised ligand",1 µM,98%
C[C@@H]1CCN(c2nccc(-c3cnn4ncccc34)n2)C1,binding,1 µM,79%
Cc1nc(C2CCN(C(=O)c3ccc(OC(F)(F)F)cc3N)CC2)c2ncc(N3CCN(C)CC3)cc2n1,"cell-free assay, competition with immobilised ligand",1 µM,85%
CNC(=O)[C@@H]1CC[C@@H](n2c(-c3ccc4cnccc4c3)nc3ccc(C(=O)NCc4cccc(C(N)=O)c4)cc32)C1,"binding, competition with immobilised ligand",1 µM,100%
